Source: PubChem BioAssay
Shown are actives, neighbours in structure and some others; about 4.2% of the full set was active somewhere.
KCNQ1 pot – potentiates or activates the human KCNQ1 potassium channel. hit rate 0.35% among 310,000. P51787. B-score at 10 µM. CHO-K1 KCNQ1, thallium flux FluxOR fluorescence; hits give high values;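 active = fluorescence ratio B-score, a plate-corrected score, at least three library SD, with initial intensity B-score within 5 SD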
Target sequence (P51787 whole entry, looked up): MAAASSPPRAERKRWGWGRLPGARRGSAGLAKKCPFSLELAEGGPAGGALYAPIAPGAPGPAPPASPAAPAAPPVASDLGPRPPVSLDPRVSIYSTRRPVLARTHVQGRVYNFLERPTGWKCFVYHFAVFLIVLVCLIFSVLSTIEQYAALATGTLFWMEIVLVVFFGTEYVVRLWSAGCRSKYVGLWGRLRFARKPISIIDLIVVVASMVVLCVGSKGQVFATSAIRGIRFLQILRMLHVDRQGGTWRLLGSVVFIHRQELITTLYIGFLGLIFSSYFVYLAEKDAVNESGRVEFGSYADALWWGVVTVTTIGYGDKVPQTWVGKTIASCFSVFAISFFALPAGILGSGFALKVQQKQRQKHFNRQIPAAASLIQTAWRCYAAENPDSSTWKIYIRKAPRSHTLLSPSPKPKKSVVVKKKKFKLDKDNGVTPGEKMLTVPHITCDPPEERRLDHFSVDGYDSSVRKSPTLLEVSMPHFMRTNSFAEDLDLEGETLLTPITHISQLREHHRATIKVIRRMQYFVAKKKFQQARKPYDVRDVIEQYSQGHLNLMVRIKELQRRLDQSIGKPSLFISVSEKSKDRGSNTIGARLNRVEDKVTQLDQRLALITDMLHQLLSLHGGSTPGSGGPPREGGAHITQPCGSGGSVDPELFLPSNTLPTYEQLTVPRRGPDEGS
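assay system = CHO-K1 cells stably expressing KCNQ1 | medium = assay buffer, equal DMSO in all wells | timing = 37 °C overnight plating, 90-min dark dye load, 20-min compound pretreatment | measured by = kinetic FluxOR thallium fluorescence, 10-s 1-Hz baseline, 110-s post-stimulus read | measure = fluorescence change relative to baseline, converted to B score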
AI-2 QS modul – modulates the Vibrio harveyi AI-2 quorum sensing system; activity change, % at 7.5 µM; Vibrio harveyi JMH597 AI-2 luminescence/OD600 ratio, 9 h; hits give low values; strain lacks LuxN and CqsS sensors; 0 = neutral-control median; hit rate 0.4% among 300,000; in the data active = activity change below about -75%, passing the limit was not always enough;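 also: luminescence divided by OD600 gain over 9 h not by final OD600 alone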
KCC2 mod – modulates chloride dependent transport by human KCC2. AID 1456. Q9H2X9. hit rate 2.2% among 190,000. B-score of Tl+ flux slope (higher = more flux/activation; lower = inhibition) at 10 µM. KCC2 cells, thallium flux FluoZin-2 fluorescence;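 active = thallium flux slope and its plate-corrected score both differing from the plate sample mean at a set confidence after two filtering rounds, in either direction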;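 also: slope of fluorescence scaled to starting intensity during 10 to 20 s after thallium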
KCNQ1 inh – blocks the human KCNQ1 potassium channel; P51787; hit rate 1.3% among 310,000; B-score at 10 µM; AID 2642; CHO-K1 KCNQ1, FluxOR thallium flux fluorescence; hits give high values;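 active = compounds whose thallium flux B-score, printed positive for inhibition, exceeds three library SD while starting fluorescence stays within three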;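 also: channel opened by potassium depolarization with thallium stimulus after 20 min compound exposure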
SUMO Mot1 rescue – SUMOylation pathway inhibition by Mot1-301 growth rescue; S. cerevisiae Mot1-301 growth rescue, ATP luminescence, 38.5C; percent above DMSO median, 100 means doubled; growth rescue, % at 18.8 µM; hit rate 1% among 320,000;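 active = every valid replicate shows activation above 250% relative to neutral control wells; inactive = the rest, any valid replicate at or below 250%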;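 also: OY570 slx delta 5 strain wells were the positive control but not used for scaling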
hERG protect – hERG (human) protection from proarrhythmic block | Q12809 | CHO-hERG, FluxOR thallium flux, dofetilide IC70 present | activation (rescue from dofetilide block), less the hit threshold, % at 10 µM | hit rate 0.51% among 310,000 | AID 1511;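 active = activation above the mean of controls blocked by dofetilide plus 5 SD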;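 also: thallium influx through hERG after potassium depolarization seen as dye fluorescence rise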
KCNQ1 block val – human KCNQ1 channel inhibition, validation assay. hit rate 93% among 1,600. AID 588353. shares compounds with KCNQ1 inh. KCNQ1 cell line, FluxOR thallium flux fluorescence. inhibition, % at 10 µM;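 active = primary screen active, with duplicate mean exceeding buffer control mean plus 3 SD of buffer wells, cut at about 28% in these data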;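 also: 0% = buffer control ratio and 100% = XE991 inhibitor control ratio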
CHO Tl flux – counter-screen for KCNQ1 inhibitors: effect in parental CHO cells; parental CHO-K1, FluxOR thallium flux fluorescence ratio; hits give low values; zero means no signal rise above baseline; shares compounds with KCNQ1 inh; fluorescence ratio (Tl flux) at 10 µM; hit rate 21% among 1,600; AID 588366;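 active = mean of duplicate thallium-flux fluorescence ratios in parental host cells more than 5 SD below the buffer control mean, cut at about 0.38 in these data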;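 also: ratio is peak minus minimum fluorescence divided by baseline fluorescence; actives read low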
KCNQ1 APC inh – confirmation of human KCNQ1 potassium channel inhibitors by electrophysiology; shares compounds with KCNQ1 inh; KCNQ1-CHO cells, automated patch clamp current; calls only at 10 µM; hit rate 20% among 490;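 active = KCNQ1 current drop exceeding 3 SD of negative control wells, seen in both duplicate runs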;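 also: steady state current during a 2 s step from -80 to +40 mV; negative values mean current inhibition and positive values mean potentiation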
KCNQ2 inh – rat KCNQ2 inhibition in KCNQ1 inhibitor specificity screen. shares compounds with KCNQ1 inh. KCNQ2 cells, FluxOR thallium flux fluorescence. inhibition, % at 10 µM. hit rate 71% among 1,600;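 active = mean percent inhibition of the KCNQ2 thallium signal more than 5 SD above the buffer-only control wells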;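 also: KCNQ2 expressed in CHO cells; 0% = buffer control wells and 100% = XE-991 inhibitor control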
KCNQ1 KCNE1 spec – KCNQ1 inhibitor that also blocks human KCNQ1/KCNE1 channel. shares compounds with KCNQ1 inh. KCNQ1/KCNE1 cells, FluxOR thallium flux fluorescence. inhibition, % at 10 µM. hit rate 77% among 1,600. AID 652147;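 active = mean percent inhibition of duplicate wells above the buffer-only control mean plus 3 SD of those controls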;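 also: 0% = buffer only wells and 100% = XE-991 inhibitor control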
Starred values were filed as active, the others as inactive.

Results for COC(=O)c1cc(NC(=S)Nc2cc(Cl)cc(Cl)c2)cc(C(=O)OC)c1 ?
KCNQ1 pot: inactive; AI-2 QS modul: 26; KCC2 mod: -0.037; KCNQ1 inh: 8*; SUMO Mot1 rescue: -8; hERG protect: -11; KCNQ1 block val: 66*; CHO Tl flux: 0.42; KCNQ2 inh: 59%*; KCNQ1 KCNE1 spec: inactive

What do the screens show for `CCC(Oc1ccccc1)C(=O)Nc1ccccc1N1CCCCC1` (stereo not given)?
KCNQ1 pot: inactive; AI-2 QS modul: 12; KCNQ1 inh: 6*; SUMO Mot1 rescue: -4; hERG protect: -10; KCNQ1 block val: 121*; CHO Tl flux: 0.45; KCNQ1 APC inh: inactive; KCNQ2 inh: 99%*; KCNQ1 KCNE1 spec: 143%*

Results for O=C(Nc1cccc(Cl)c1)N1CCSc2cc(Cl)ccc21 ?
KCNQ1 pot: inactive; AI-2 QS modul: 23; KCC2 mod: 0.0046; KCNQ1 inh: 9*; SUMO Mot1 rescue: 3; hERG protect: -17; KCNQ1 block val: 119*; CHO Tl flux: 0.45; KCNQ2 inh: 111%*; KCNQ1 KCNE1 spec: 68%*

How did Cc1cccc(N2CCN(C(=O)C(Cc3ccccc3)n3cccc3)CC2)c1C (stereo not given) do in these assays?
KCNQ1 pot: inactive; AI-2 QS modul: 38; KCC2 mod: -0.0027; KCNQ1 inh: 9*; SUMO Mot1 rescue: 1; hERG protect: -13; KCNQ1 block val: 140*; CHO Tl flux: 0.31*; KCNQ2 inh: 126%*; KCNQ1 KCNE1 spec: active

How did Cc1cc(NC(=O)CSc2nc(CCC3CCCC3)nc3ccccc23)no1 do in these assays?
KCNQ1 pot: inactive; AI-2 QS modul: -20; KCC2 mod: -2.6; KCNQ1 inh: inactive; SUMO Mot1 rescue: -3; hERG protect: -17

What do the screens show for `CCSc1nsc(NC(=O)Nc2cccc(F)c2)n1`?
KCNQ1 pot: inactive; AI-2 QS modul: inconclusive; KCNQ1 inh: 8*; SUMO Mot1 rescue: 58; hERG protect: -14; KCNQ1 block val: 52*; CHO Tl flux: 0.55; KCNQ2 inh: inactive; KCNQ1 KCNE1 spec: inactive

What do the screens show for `O=C1C2CCCN2C(=O)N1CCN1CCN(c2ccccc2)CC1` (stereo not given)?
KCNQ1 pot: inactive; AI-2 QS modul: 36; KCC2 mod: -0.074; KCNQ1 inh: inactive; SUMO Mot1 rescue: -4; hERG protect: -7

What do the screens show for `COc1ccccc1CNCc1ccc(C)cc1`?
KCNQ1 pot: inactive; AI-2 QS modul: -5; KCNQ1 inh: inactive; SUMO Mot1 rescue: -18; hERG protect: -6

Results for CCC(=O)N1c2ccccc2NC2=C(C(=O)CC(C)(C)C2)C1c1ccc(O)c(OC)c1 (stereo not given) ?
KCNQ1 pot: inactive; AI-2 QS modul: 17; KCNQ1 inh: inactive; SUMO Mot1 rescue: -2; hERG protect: -9

Results for COc1ccc2oc(C(=O)N3CCN(C(c4ccccc4)c4ccccc4)CC3)c(C)c2c1 ?
KCNQ1 pot: inactive; AI-2 QS modul: 20; KCNQ1 inh: 9*; SUMO Mot1 rescue: -19; hERG protect: -12; KCNQ1 block val: 93*; CHO Tl flux: 0.44; KCNQ1 APC inh: active; KCNQ2 inh: 101%*; KCNQ1 KCNE1 spec: 114%*

Results for O=C(NCCc1ccccc1)C1CCCN(S(=O)(=O)c2cnc[nH]2)C1 (stereo not given) ?
KCNQ1 pot: inactive; AI-2 QS modul: 25; KCNQ1 inh: inactive; SUMO Mot1 rescue: 2; hERG protect: 2

Results for N#CC(C#N)=c1ccc2c(c1)NC1(CCCCC1)N=2 ?
KCNQ1 pot: inactive; AI-2 QS modul: -15; KCC2 mod: -0.72; KCNQ1 inh: inactive; SUMO Mot1 rescue: -41; hERG protect: -10

Results for Cc1cc(=O)[nH]c(N/N=C/c2ccc([N+](=O)[O-])cc2)n1 ?
KCNQ1 pot: inactive; AI-2 QS modul: 1; KCC2 mod: 3; KCNQ1 inh: inactive; SUMO Mot1 rescue: 0; hERG protect: -10

How did COc1ccccc1N1C(=O)CC(Sc2ccccc2N)C1=O (stereo not given) do in these assays?
KCNQ1 pot: inactive; AI-2 QS modul: 14; KCC2 mod: -0.75; KCNQ1 inh: inactive; SUMO Mot1 rescue: 18; hERG protect: -5

Results for CC(C)CNC(=S)N1CCN(c2nc(-c3ccc(Cl)cc3)cs2)CC1 ?
KCNQ1 pot: inactive; AI-2 QS modul: 23; KCNQ1 inh: 11*; SUMO Mot1 rescue: 13; hERG protect: -7; KCNQ1 block val: 159*; CHO Tl flux: 0.41; KCNQ1 APC inh: inactive; KCNQ2 inh: 128%*; KCNQ1 KCNE1 spec: 142%*

What do the screens show for `CC(=O)N1CCc2cc(S(=O)(=O)NCCCN3CCCCC3)ccc21`?
KCNQ1 pot: inactive; AI-2 QS modul: 24; KCNQ1 inh: inactive; SUMO Mot1 rescue: 2; hERG protect: -7

Results for CCOc1ccc(N=C(NN)c2ccc3ccccc3n2)cc1 ?
KCNQ1 pot: inactive; AI-2 QS modul: 17; KCC2 mod: 0.53; KCNQ1 inh: inactive; SUMO Mot1 rescue: 5; hERG protect: -2

Results for CC(C)NC(=O)c1sc(=S)n2c1[nH]c(=O)c1ccc(C(=O)NCCc3ccc(Cl)cc3)cc12 ?
KCNQ1 pot: inactive; AI-2 QS modul: -4; KCNQ1 inh: 16*; SUMO Mot1 rescue: 0; hERG protect: -10; KCNQ1 block val: 102*; CHO Tl flux: 0.35*; KCNQ2 inh: 81%*; KCNQ1 KCNE1 spec: 174%*

Results for CCC(C)n1c(NC(=O)c2ccccc2)c(C#N)c2nc3ccccc3nc21 (stereo not given) ?
KCNQ1 pot: inactive; AI-2 QS modul: 14; KCNQ1 inh: 8*; SUMO Mot1 rescue: 4; hERG protect: -15; KCNQ1 block val: 82*; CHO Tl flux: 0.44; KCNQ2 inh: 64%*; KCNQ1 KCNE1 spec: inactive

Results for CN(Cc1cccnc1)C(=O)c1cc(COc2ccc3c(c2)CCCC3)on1 ?
KCNQ1 pot: inactive; AI-2 QS modul: -80*; KCNQ1 inh: 7*; SUMO Mot1 rescue: 12; hERG protect: -21; KCNQ1 block val: 115*; CHO Tl flux: 0.44; KCNQ1 APC inh: inactive; KCNQ2 inh: 81%*; KCNQ1 KCNE1 spec: 46%*
